Laboratory results from PubChem BioAssay AID504502 (Broad Institute, 2011).
Activity calls are given as the source filed them.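 The calls were made as follows: active = compounds whose fitted half-maximal growth inhibition concentration is at most ten times the top tested dose; inconclusive = flat curve with 30 to 70% inhibition, or poor fit; inactive = the rest.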

Test system: not listed separately
Experiment: C. albicans growth inhibition with fluconazole, confirmation, CaCi-2, fluconazole present, retest, powder, set 6 (AID 504502)
Details: C. albicans CaCi-2 + fluconazole, Alamar Blue growth, 48 h; at 12 µM (top of the series)
In short: (§1)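 Assay system: Candida albicans CaCi-2, clinical isolate resistant to fluconazole / Medium: defined RPMI medium with MOPS buffer / Reagent: fluconazole 8 µg/mL / Doses: compounds delivered by pin transfer / Schedule: compound 48 h static at 37 °C, Alamar Blue 2 h / Measured by: Alamar Blue fluorescence at 1:200 final, excitation 544 nm, emission 590 nm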

SMILES	activity change, negative = inhibition
COC(=O)Cn1nc(-c2cnco2)c2ccccc21	-10.5% (inactive)
COC(=O)Cn1nc(-c2ccccc2)c2cccnc21	-41.1% (inactive)
CCc1nn(CC(=O)OC)c2ccccc12	6.18% (inactive)
O=C(O)Cn1c2ccccc2c2nc3n(c(=O)c21)CCS3	-8.34% (inactive)
CC1CCN(CCn2c3ccccc3c3nc4n(c(=O)c32)CCS4)CC1	-9.05% (inactive)
CC1(O)CN(C(=O)Cn2c3ccccc3c3nc4n(c(=O)c32)CCS4)C1	-0.117% (inactive)
COC(=O)Cn1nc(-c2cccnc2)c2ccccc21	-23.4% (inactive)
O=C(O)Cn1c2ccc(F)cc2c2nc3n(c(=O)c21)CCS3	0.059% (inactive)
COC(=O)Cn1nc(C(C)(C)C)c2ccccc21	3% (inactive)
COC(=O)n1nc(-c2ccccc2)c2ccccc21	10.4% (inactive)
COC(=O)Cn1nc(C2CC2)c2ccccc21	0.132% (inactive)

Test system: C. albicans CaCi-2 + fluconazole, Alamar Blue growth, 48 h
Experiment: as above
Details: not given
In short: as §1

SMILES	AC50
O=C(Cn1c2ccccc2c2nc3n(c(=O)c21)CCS3)N1CCC(F)(F)CC1	1470 nM
COC(=O)Cn1nc(-c2cccc(F)c2)c2ccccc21	1170 nM
O=C(Cn1c2ccccc2c2nc3n(c(=O)c21)CCS3)N1CCCCC1	1250 nM
COC(=O)Cn1nc(C2CCCCC2)c2ccccc21	1800 nM
COC(=O)Cn1nc(-c2cccc(C)c2)c2ccccc21	646 nM
COC(=O)Cn1c2ccc(F)cc2c2nc3n(c(=O)c21)CCS3	2080 nM
O=C(Cn1c2ccc(F)cc2c2nc3n(c(=O)c21)CCS3)N1CCC(F)(F)CC1	391 nM
CN1CCN(C(=O)Cn2c3ccccc3c3nc4n(c(=O)c32)CCS4)CC1	4740 nM
O=C(Cn1c2ccccc2c2nc3n(c(=O)c21)CCS3)N1CC=CC1	821 nM
O=C(Cn1c2ccc(F)cc2c2nc3n(c(=O)c21)CCS3)N1CC=CC1	276 nM
COC(=O)Cn1nc(-c2cccc(OC)c2)c2ccccc21	348 nM
O=C(Cn1c2ccc(F)cc2c2nc3n(c(=O)c21)CCS3)N1CCCC1	298 nM
O=C(Cn1c2ccccc2c2nc3n(c(=O)c21)CCS3)N1CCC(F)(F)C1	3700 nM
O=C(Cn1c2ccc(F)cc2c2nc3n(c(=O)c21)CCS3)N1CCC(F)(F)C1	717 nM
O=C(Cn1c2ccccc2c2nc3n(c(=O)c21)CCS3)N1CCCC1	795 nM
